Reference: ChEMBL document CHEMBL1212850, “Synthesis and biological evaluation of arylidene analogues of Meldrum's acid as a new class of antimalarial and antioxidant agents” (Bioorg Med Chem, 2010)
pIC50: −log10 of the molar value.

Assays:
[1] = tested on: Plasmodium falciparum; experiment: Antimalarial activity against Plasmodium falciparum infected in human O+ erythrocytes after 48 hrs by HRP2-ELISA method; type: functional, organism-based
[2] = Antioxidant activity assessed as ABTS free radical scavenging activity at 100 uM after 12 hrs; type: functional
Procedure, shortened: (§1)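 ABTS radical cation made by mixing 7 mM ABTS stock with 2.45 mM potassium persulfate, left 12 h in dark. Ethanolic compound solution added to ABTS solution, absorbance at 734 nm read after mixing up to 6 min. Reported as % ABTS radical scavenged; triplicate.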

[3] = tested on: Radical scavenging activity; experiment: Antioxidant activity assessed as DPPH free radical scavenging activity at 100 uM after 1 hr; type: functional
Procedure, shortened: (§2)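 Test compound at various concentrations added to 60 µM methanolic DPPH. Held 1 h at room temperature, then absorbance read at 517 nm; trolox used as reference standard. Values from three experiments.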

[4] = Antioxidant activity assessed as ABTS free radical scavenging activity after 12 hrs; type: functional; procedure, shortened: as §1
[5] = tested on: Radical scavenging activity; experiment: Antioxidant activity assessed as DPPH free radical scavenging activity after 1 hr; type: functional; procedure, shortened: as §2

SMILES | pIC50 [1] | inhibition [2] | inhibition [3] | pIC50 [4] | pIC50 [5]
CC1(C)OC(=O)C(=Cc2ccccc2)C(=O)O1 | 4.42 | – | – | – | –
COc1cc(C=C2C(=O)OC(C)(C)OC2=O)cc(OC)c1OC | 4.69 | 5.33% | 3.24% | – | –
COc1ccc(C=C2C(=O)OC(C)(C)OC2=O)c(OC)c1OC | 4.46 | 13% | 5.72% | – | –
CC1(C)OC(=O)C(=Cc2c3ccccc3cc3ccccc23)C(=O)O1 | < 4.00 | 10.7% | 8.76% | – | –
C[C@@H]1CC[C@H]2[C@@H](C)C(=O)O[C@@H]3O[C@@]4(C)CC[C@@H]1[C@]32OO4 [ARTEMISININ] | 8.55 | – | – | – | –
CC1(C)OC(=O)C2(OC2c2ccccc2)C(=O)O1 (stereo not drawn) | < 4.00 | – | – | – | –
CC1(C)OC(=O)C(=Cc2cccs2)C(=O)O1 | < 4.00 | 3.77% | 6.32% | – | –
CC1(C)OC(=O)C(=Cc2ccc3ccccc3c2)C(=O)O1 | 4.84 | 17% | 20.6% | – | –
Cc1c(C)c2c(c(C)c1O)CCC(C)(C(=O)O)O2 (stereo not drawn) [TROLOX] | – | 99.1% | 99.5% | 4.79 | 4.80
COc1ccc(OC)c(C=C2C(=O)OC(C)(C)OC2=O)c1 | 4.48 | 13.8% | 12.2% | – | –
COc1cc(C=C2C(=O)OC(C)(C)OC2=O)ccc1OCc1ccccc1 | 4.43 | 3.62% | 10.7% | – | –
CC1(C)OC(=O)C(=Cc2c[nH]c3ccccc23)C(=O)O1 | 4.38 | 3.12% | 1.79% | – | –
COc1ccc(C=C2C(=O)OC(C)(C)OC2=O)cc1OCc1ccccc1 | 4.44 | – | – | – | –
COc1ccc(C=C2C(=O)OC(C)(C)OC2=O)cc1OC | 4.58 | 6.84% | 4.74% | – | –
COc1cc(C=C2C(=O)OC(C)(C)OC2=O)ccc1O | 5.01 | 92.6% | 76% | 4.52 | 4.62
CN(C)c1ccc(C=C2C(=O)OC(C)(C)OC2=O)cc1 | 4.45 | 13.9% | 10.3% | – | –
CC1(C)OC(=O)C(=Cc2ccccc2[N+](=O)[O-])C(=O)O1 | 4.40 | 1.3% | 6.41% | – | –
COc1ccc(C=C2C(=O)OC(C)(C)OC2=O)cc1 | 4.44 | 9.26% | 5.81% | – | –
COc1ccc(C=C2C(=O)OC(C)(C)OC2=O)cc1O | 4.91 | 52.8% | 40.2% | 4.14 | 4.10
O=C1CCCC(=O)C1=Cc1ccccc1 | < 4.00 | – | – | – | –
CC1(C)OC(=O)C(=Cc2ccc(O)cc2)C(=O)O1 | 4.46 | 14.4% | 5.12% | – | –
CCOc1cc(C=C2C(=O)OC(C)(C)OC2=O)ccc1O | 4.81 | 95.6% | 66.2% | 4.51 | 4.41
CC1(C)OC(=O)C(=C/C=C/c2ccccc2)C(=O)O1 | 4.61 | 20.2% | 53.1% | – | –
CC1(C)OC(=O)C(=Cc2ccc3c(c2)OCO3)C(=O)O1 | 4.55 | 8.25% | 8.2% | – | –
CC1(C)OC(=O)C2(OC2c2ccccc2[N+](=O)[O-])C(=O)O1 (stereo not drawn) | < 4.00 | – | – | – | –
O=C1O[C@H]([C@@H](O)CO)C(O)=C1O [ASCORBIC ACID] | – | 98% | 99.4% | 4.59 | 4.65
CC1(C)OC(=O)C(=Cc2cccc3ccccc23)C(=O)O1 | 4.79 | 7.55% | 8.88% | – | –
COc1ccc2ccccc2c1C=C1C(=O)OC(C)(C)OC1=O | 4.50 | 4.73% | 9.48% | – | –
COc1cc(OC)c(OC)cc1C=C1C(=O)OC(C)(C)OC1=O | 4.47 | 9.86% | 6.23% | – | –
